Measured values reported in the EternaBench riboswitch data.

System: MS2 coat protein
Experiment: apparent Kd, MS2 coat protein; higher = weaker binding; RNA-MaP array; FMN 200 µM where present
In short: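 The apparent Kd is the median of filtered binding-curve fits, one per cluster, to green signal normalised to red-channel RNA signal and control-cluster median Fmax. The clusters were on Illumina sequencing chips, and stalled E. coli RNA polymerase had transcribed the designs on them. Titration used SNAP-549-labelled MS2 coat protein from 0.7 or 1.5 nM, doubling to 3 µM, without and then with constant ligand, in 100 mM Tris-HCl pH 7.5, 80 mM KCl, 4 mM MgCl2, BSA, DTT, yeast tRNA and Tween-20.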

[1] = designed as: OFF switch for flavin mononucleotide, no ligand
[2] = ligand present: flavin mononucleotide, designed as: OFF switch for flavin mononucleotide
[3] = designed as: ON switch for flavin mononucleotide, no ligand
[4] = ligand present: flavin mononucleotide, designed as: ON switch for flavin mononucleotide

| Sequence | apparent Kd [1] [nM] | apparent Kd [2] [nM] | apparent Kd [3] [nM] | apparent Kd [4] [nM] |
| --- | --- | --- | --- | --- |
| GUCAGCUCGUGAGGAUAUACAUGAGGAUCACCCAUGUGAUCAAUAGCAGCUUCGGCUGCAUACAUGUAGAAGGCACGAGCUGAU | 43.1 | 62.9 | – | – |
| AAGUAGAACGUAGGAUAUCAAUGAGGAUCACCCUGAGAAGGACGUGAGGACAUGAGGAUCACCCAUGUGGAUCACCCAUGUCAU | 157 | 132 | – | – |
| UGGUACUAGGGAGGAUAUGGGAAGAUACAUGAGGAUCACCCAUGUUUAAGCAUGCCGAGAGGCAACUAGAAGGCCCUAGUACCU | – | – | 357 | 18 |
| CGCACUGAUAGAGGAUAUGUUUUACAUGAGGAUCACCCAUGUGUACAAGGAUCAAUAUAUUAGUAACAGAAGGCUAUUUGUGCG | 21.7 | 19.1 | – | – |
| ACGGCUAACCCAGUUUGAAUCUCAAGAAGGGUACACUGGGCAAGGUACAUGAGGAUCACCCAUGUACAGGAUAUUGAGAUGAGA | 48.4 | 74 | – | – |
| GCACUGGAUGUAGGAUAUCAGGACGAUAAGUCCUGAGAAGGACAUGAGGAUCACCCAUGUCUCAAAACCAGUGCAUAUAAUAUA | 13.2 | 19.1 | – | – |
| AACAUGUGAGGAUAUUGAUUGGAGACGUGGAGACCGCUAAUUAAGAAGGUACAUGAGGAUCACCCAUGUCCCAU | 215 | 231 | – | – |
| GUUGGCUGAGGAUAUGCUUGCAUGCUUUUGUGUUGCGGGUGACAUGAGGAUCACCCAUGUAGAAGGUGGUCGGC | 1040 | 817 | – | – |
| GGUCGGAAUUUCGACGGCCUGAGGGAGGAUAUACAAGGCCGGCGUCGCACAUGAGGAUCACCCAUGUAGAAGGCCCAAGGCCUG | 6 | 7.2 | – | – |
| AGUCGGAGCAGAGGAUAUUACAUGAGGAUCACCCAUGUGGAAGAACCAAGCUGGAAACAGCAAUGUAAGAAGGCUGCUCCGACA | 918 | 430 | – | – |
| CUAAUUAGUCAGAAGGUGCUGCCGGAAUCAUAGCAAGGAUAUGACAUGAGGAUCACCCAUGUACAGAUCCUACAUAAAAUCAGG | 5.73 | 8.98 | – | – |
| AUAAAUGAUGAGGAUAUCACUAGCGAUAGCUAGUGAGAAGGCAUCACAUGAGGAUCACCCAUGUGCUCCAAUAA | 115 | 486 | – | – |
| AGCUACGUUUCGUAGCAGUGUCAUCGAGAAGGCUCAUAAACAUGAGGAUCACCCAUGUAUUCAUGGGAGGAUAUCGAUGAUACA | – | – | 32.2 | 6.04 |
| AGAGAGAGCACAGGAUAUCCGCGCACAUGUAGCGGAGAAGGGUGACCUUUUUGCACAUGAGGAUCACCCAUGUCCAGCACCACA | – | – | 39.7 | 21.7 |
| GGACAGGACAGAGGAUAUACGUGCUAGAGAUACUAGCAAAAUUUCCUCACAUGAGGAUCACCCAUGUAGAAGGCUGUCCUAUCG | 7.39 | 123 | – | – |
| AAGAAGUCAGGAUAUGCAUGGCGGGACUUGCGUCGUGGCGUGCAGAAGGGACAUGAGGAUCACCCAUGUAAAGA | 49.4 | 41.7 | – | – |
| UGGAUGGUAUGAGGAUAUGCGCGUGAAACGCGCGCAGAAGGCAUGUCAAUAGACAUGAGGAUCACCCAUGUACUAUCCAUCCAA | – | – | 114 | 9.65 |
| UUUCCGCAAGGAUAUACGGGCUGUGCUUUUCAUUUCUUACAACAUGAGGAUCACCCAUGUAGAAGGUGCUUCUU | 208 | 217 | – | – |
| GAAUUCGCAUGAGGAUAUGCACUCAUUUCAUGUGCAGAAGGUAUAUCAUUAGACAUGAGGAUCACCCAUGUAUUGGUCAUUAAA | – | – | 15.8 | 13.9 |
| AUGAGCUCGUCAGGAUAUACGUCACUGCGUCAGCAGUGUGGUAAGAUCACAUGAGGAUCACCCAUGUAGAAGGGACGAGCUGAU | 14.6 | 307 | – | – |
| CCAGUGUAAGGAUAUGACAAUGGUAUCUUCGGAUACCAUUGUCAGAAGGUACAUGAGGAUCACCCAUGUAACAC | 16.6 | 26.5 | – | – |
| GGGUACAUCGGAGGAUAUCAUGUAAAUACAUGAGGAUCACCCAUGUCGAUGGAGACAUCGGAGAUUGAGAAGGCCGAUGUACUG | – | – | 169 | 8.5 |
| GGUAGACAUGAGGAUCACCCAUGUGAGGAUAUCGUCAUAGAUGCAAAAGCAUCUAUGACGAGAAGGUACAUGCC | 33.1 | 34.3 | – | – |
| UGCACAUGAGGAUCACCCAUGUAUUGUUCGGUUAAUAGAAGUGAGGAUAUGCAUAAAAUAAGGUAGCAGAAGGCACAGGAUUCA | – | – | 23.9 | 25.4 |
| CCAUGAACAGGAUAUCUUCCUCCGAACAUGAGGAUCACCCAUGUAACUGUGUAGCAUGACAGAGAAGGGUUUAUGG | 99.5 | 56.7 | – | – |
| AGAUUUGUACAUGAGGAUCACCCAUGUUAAUAGGUGUUUGUCAGAAGGCAUUAAUAGAGAUUUAAUGAGGAUAUGAAGUUACAA | – | – | 70.3 | 46.3 |
| GGUCAACAUGAGGAUCACCCAUGUAAGCCAAGGCAAGGAUAUGGGUAUAGGGUACUAGGGUUAGAAGGUGCCAAUA | – | – | 144 | 182 |
